Reference: paper PMC10424151 (Molecular Therapy. Nucleic Acids, 2023)

How the values were obtained:
HCT-116 cells = test: Cellular uptake of Alexa 488-labeled bDNA by FACS; assay type: cell-based; settings: HCT-116, 75 nM Alexa 488-labeled bDNA + 25 μM peptide, overnight
How it was run: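 HCT-116 cells (2×10^5 per well) seeded overnight in serum-free DMEM, then washed twice with PBS. Alexa 488-bDNA (75 nM) premixed with test peptide (25 μM) in DMEM about 30 min at room temperature, added to cells and left overnight at 37 °C. Cells detached with 0.25% trypsin/0.53 mM EDTA (5 min, 37 °C), pelleted at 700 × g for 5 min, washed twice, resuspended in PBS and analysed by flow cytometry.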

bDNAaso [1] = test: Isothermal titration calorimetry of linear peptides with bDNA; assay type: binding; settings: 25 °C, 1 μM bDNA titrated with 100 μM peptide, 1× TEAM buffer pH 7.4
[2] = Zeta potential measurement; assay type: physicochemical; settings: 1 μM bDNA + 100 μM peptide, 1 h, 25 °C
How it was run: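 bDNA (1 μM) incubated 1 h with 100 μM linear test peptide. bDNA alone and peptide alone at the same concentrations incubated 1 h at 25 °C as controls. Zeta potential […] by the Smoluchowski approximation. Values are the mean of triplicate readings.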

[3] = Release of bDNA from peptide complexes; assay type: in vitro ADME; settings: 1 μM bDNAaso + 100 μM W4R4 in serum-free DMEM, 1% SDS, 30 min, 2% agarose gel
How it was run: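 Gel-shift release: 1 μM bDNAaso was complexed with 100 μM test peptide in 20 μL serum-free DMEM for 1 h at room temperature. The complex was exposed to 1% SDS for 30 min, then run on 2% agarose for 25 min at constant 80 V and the gel imaged.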

[4] = Dynamic light-scattering measurement of hydrodynamic radius; assay type: physicochemical; settings: DLS, 100 μM peptide + 1 μM bDNA, 1 h incubation, 25 °C
How it was run: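 bDNA was dissolved in self-assembly buffer, pH 7.4, and filtered through 0.22 µm. Linear peptide (100 µM) was incubated with 1 µM bDNA for 1 h, with peptide alone as control. DLS was read at 658 nm with a 175° scattering angle at 25°C, averaging triplicate readings. Rh came from autocorrelation analysis via the translational diffusion coefficient and the Stokes-Einstein relation.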

DNase I = biological target: T1, DNase I (Homo sapiens, UniProt P24855); test: DNase I stability assay; assay type: in vitro ADME; settings: for stability of peptide-bDNA complex in the presence of DNase I: 1 μM bDNA + 50 or 100 μM peptide, 10 U/mL DNase I, up to 30 min, 37 °C, 2% AGE
T1 sequence (P24855 23-282): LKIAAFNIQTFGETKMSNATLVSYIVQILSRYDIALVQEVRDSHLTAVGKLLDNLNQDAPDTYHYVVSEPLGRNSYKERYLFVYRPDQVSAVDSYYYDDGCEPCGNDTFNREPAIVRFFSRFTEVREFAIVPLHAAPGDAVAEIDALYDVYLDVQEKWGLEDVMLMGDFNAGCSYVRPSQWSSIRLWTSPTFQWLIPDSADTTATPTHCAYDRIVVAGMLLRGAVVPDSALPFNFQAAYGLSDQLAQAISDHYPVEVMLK
How it was run: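 Complexes of 1 µM bDNA pre-incubated with 100 µM linear peptide were exposed to 10 U/mL DNase I for 15 and 30 min. A second set used 1 µM bDNA with 50 µM linear peptide, digested for 5, 10, 20 and 30 min at 37°C. Digests were run on 2% agarose gels at 80 V for 25 min, and stability was judged from band intensity.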

bDNAaso [5] = test: CD titration of bDNAaso with linear peptides; assay type: binding; settings: 1 μM bDNA, 5 to 100 μM peptide, 25 °C (Figures 4G and S13G)
Alexa 488 bDNA = test: Absorbance; assay type: binding; settings: 1 μM Alexa 488 bDNA, peptide/bDNA 0:1 to 100:1, 1 h, 25 °C, 495 nm
How it was run: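 Alexa 488-labelled bDNA (1 μM) incubated 1 h at 25 °C with linear test peptide at peptide/bDNA molar ratios 0:1 to 100:1. UV-vis absorbance spectra recorded over 450–550 nm. Hypochromicity expressed as ΔOD_r = (OD0 − OD)/OD0, where OD0 is free labelled bDNA and OD is the bDNA–peptide complex, then plotted against molar ratio.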

Row | binding affinity to bDNAaso relative to other peptide-bound bDNAs (ITC) (bDNAaso [1]) | zeta potential of bDNA in the presence of the peptide [2] | effect of SDS on the W4R4-bDNAaso complex [3] | change of hydrodynamic radii of the peptide in the presence of bDNAs [4] | stability of peptide-bDNA complex in the presence of DNase I (DNase I) | protection of peptide-bound bDNAs against nuclease degradation (DNase I; peptide-bound bDNAs, Figures S19 and S20) [%] | Substance | cellular internalization relative to W3R3 (FACS) (HCT-116 cells) [fold] | CD peak intensities of bDNA in peptide-bDNA complex (bDNAaso [5]) | change in absorbance of Alexa 488 bDNA with increasing molar ratio of peptide (Alexa 488 bDNA)
1 | about nine times higher | positive zeta potential | triggered the release | increased significantly | retained the stability |  | Ac-WWWWGGRRRR-Am [W4R4] | 1.7 | flattened to the baseline | significant decline in absorbance
2 |  |  |  | moderate increase |  |  | Ac-WWWGGHHHH-Am [W3H4] |  |  | 
3 |  |  |  | moderate increase | retained the stability |  | Ac-WWWGGGRRR-Am [W3R3] |  |  | 
4 |  |  |  | increased significantly | degraded close to the control | 20 | Ac-WWWWGGHHHH-Am [W4H4] |  |  | no significant alteration in absorbance
